Here are results for 14 compounds from ChEMBL document CHEMBL5053485, “Targeting Acute Myelogenous Leukemia Using Potent Human Dihydroorotate Dehydrogenase Inhibitors Based on the 2-Hydroxypyrazolo[1,5-a]pyridine Scaffold: SAR of the Biphenyl Moiety” (J Med Chem, 2021).

Molecules are shown by their SMILES. Active and inactive are the calls of the source. No cut-off for these calls is given here.

The test system of data set [1] is THP-1. Put plainly: Induction of cell differentiation in human THP-1 cells assessed as CD14 expression at 1 uM after 3 days by flow cytometric analysis. The following applies: time 3.0 day. Type of data set: functional, cell-based. (In general: Flow cytometry measures light scatter and fluorescence of single cells or particles in a stream.)
Data set [2] has as its system THP-1. In words: Induction of apoptosis in human THP-1 cells at 1 uM after 3 days by Annexin-V-FITC staining based flow cytometry relative to control. In kind it is functional, cell-based. Conditions: time 3.0 day. The gist of the method:
(§1)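 After 3 days, annexin V-FITC was read by flow cytometry. Significance versus DMSO used two-tailed paired t tests (P < 0.05). The assay was also run with 100 μM uridine.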

Data set [3] can be described thus: Solubility of compound in PBS at pH 7.4 after 24 hrs by UHPLC analysis. Type of data set: physicochemical.
The test system of data set [4] is THP-1. Put plainly: Induction of apoptosis in human THP-1 cells at 0.1 uM after 3 days by Annexin-V-FITC staining based flow cytometry relative to control. In kind it is functional, cell-based. Conditions: time 3.0 day. In outline:
as §1

The subject of data set [5] is THP-1. In words: Induction of cell differentiation in human THP-1 cells assessed as CD14 expression at 0.1 uM after 3 days by flow cytometric analysis. Type of data set: functional, cell-based. Conditions: time 3.0 day.
Data set [6] concerns Jurkat. Put plainly: Cytotoxicity against human Jurkat cells assessed as concentration required to induce more than 30% cytotoxicity incubated for 3 days by CSFE dye based assay. Type of data set: cell-based. Conditions: 72 h, time 3 day.
Data set [7] in a line: Metabolic stability in Sprague-Dawley rat liver microsomes assessed as parent compound remaining after 30 mins. In kind it is ADME, Microsome. The following applies: 0.5 h. In outline: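 The regenerating system contained MgCl₂, NADP⁺, Glu6P and G6PDH. Controls were heat-inactivated microsomes and no regenerating system. Samples taken at 0–120 min were quenched in cold acetonitrile and analysed by HPLC–HRMS.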

Data set [8] can be described thus: Protein binding in human serum at 50 uM after 1 hr by RP-UHPLC method. Type of data set: ADME, cell-free. Conditions: read-out: PB (converted).
Data set [9] in a line: n-Octanol/PBS partition coefficient, logD of the compound at pH 7.4 incubated for 20 mins by shake flask method. In kind it is physicochemical.

`O=C(Nc1c(F)c(F)c(N2CCOCC2)c(F)c1F)c1c(O)nn2ccccc12`: the result in data set [1] and in data set [2] was inactive.
The term solubility denotes how much of the substance goes into solution per volume. Low readings indicate a poorly soluble substance, high ones a readily soluble substance. In the case of `O=C(Nc1c(F)c(F)c(-c2ccccc2)c(F)c1F)c1c(O)nn2c(Cl)cccc12`, the solubility at 24 h in data set [3] was less than 6 µM.
With `O=C(Nc1c(F)c(F)c(-c2ccccc2)c(F)c1F)c1c(O)nn2c1CCCC2`, the solubility at 24 h in [3] is less than 6 µM.
In the case of `O=C(Nc1c(F)c(F)c(-c2cccc(OC(F)(F)F)c2)c(F)c1F)c1c(O)nn2ccccc12`, the result in data set [4] and in data set [5] was Active. Further, in [6], the Activity was more than 100 µM.
As for `O=C(Nc1c(F)c(F)c(-c2cccnc2)c(F)c1F)c1c(O)nn2ccccc12`, the result in [1] and in [2] was inactive.
On to `CCCOc1cccc(-c2c(F)c(F)c(NC(=O)c3c(O)nn4ccccc34)c(F)c2F)c1`, for which the result in data set [4] and in [5] was Active. Besides, in data set [7], the Stability result is given as “Unstable”. Also, the Activity in data set [6] is more than 100 µM.
Regarding `COc1cccc(-c2cc(F)c(Nc3ncccc3C(=O)O)c(F)c2)c1` [ASLAN-003], the fraction unbound at 1 h, 50 µM in [8] is less than 0.01.
In the case of `O=C(Nc1c(F)c(F)c(-c2ccnc(C(F)(F)F)c2)c(F)c1F)c1c(O)nn2ccccc12`, the outcome in data set [1] and in [2] was inactive.
Consider `O=C(Nc1c(F)c(F)c(-c2cccc(O)c2)c(F)c1F)c1c(O)nn2ccccc12`, for which the outcome in data set [1] and in data set [2] was inactive.
The logD is the decadic logarithm of the distribution of all forms, ionised or not, between an organic phase and buffer at a given pH. A low value points to lower lipophilicity. `Cc1c(-c2ccc(-c3ccccc3F)cc2)nc2ccc(F)cc2c1C(=O)O` [BREQUINAR] showed a log distribution coefficient (logD) at 20 min in [9] of 1.83.
Regarding `CCn1c(CO)nn(-c2cc(O[C@@H](C)C(F)(F)F)c(C(=O)Nc3c(F)cccc3Cl)cc2F)c1=O`, in data set [8], the fraction unbound at 1 h, 50 µM was 0.099. The compound further came in with a logD at 20 min in data set [9] of 2.7. In addition, the solubility at 24 h in data set [3] was less than 1 µM.
In the case of `O=C(Nc1c(F)c(F)c(-c2cccc(C(F)(F)F)c2)c(F)c1F)c1c(O)nn2ccccc12`, the result in data set [4] and in [5] was Active. Besides, in data set [6], the Activity was more than 100 µM.
With `O=C(Nc1c(F)c(F)c(-c2cccc(F)c2)c(F)c1F)c1c(O)nn2ccccc12`, the outcome in data set [4] and in data set [5] was Active. The compound also displayed a log distribution coefficient (logD) at 20 min in data set [9] of 2.09.
Take `COc1cccc(-c2c(F)c(F)c(NC(=O)c3c(O)nn4ccccc34)c(F)c2F)c1`: the result in [4] and in data set [5] was Active.
